pIC50: −log10 of the molar value.
Legend:
[1] = biological target: Cruzipain (Trypanosoma cruzi) (UniProt P25779); experiment: Inhibition of Trypanosoma cruzi catalytic activity of cruzain using Z-FR-AMC as substrate at 50 uM after 10 mins by fluorescence assay
Trypanosoma cruzi [2] = experiment: Antiparasitic activity against trypomastigotes of Trypanosoma cruzi Y assessed as reduction of parasite count after 24 hrs; assay type: functional
Trypanosoma cruzi [3] = experiment: Antitrypanosomal activity against amastigote and trypomastigote forms of Trypanosoma cruzi Tulahuen expressing beta-galactosidase gene infected in mouse L-929 cells assessed as inhibition of parasite growth at 100 uM after 7 days by colorimetric betagalactosidase assay; assay type: functional; details: L929, 168 h
Trypanosoma cruzi [4] = experiment: Antiparasitic activity against epimastigotes of Trypanosoma cruzi Dm28c assessed as reduction of parasite count after 5 days; assay type: functional; details: 120 h
[5] = Cytotoxicity against BALB/c mouse splenocytes assessed as maximum non-toxic concentration by measuring [3H]-thymidine incorporation after 24 hrs by liquid scintillation counting; assay type: cell-based, Splenocyte
Procedure, shortened: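 BALB/c splenocytes, 5 x 10^6 cells/well, given compounds at 1.23, 3.7, 33.33 and 100 µg/mL, 1% DMSO final, triplicate; 24 h at 37 °C, 5% CO2. Then 1.0 µCi [3H]-thymidine added; cells harvested and counted by liquid scintillation. Highest non-cytotoxic concentration taken from % incorporation.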

Trypanosoma cruzi [6] = experiment: Antitrypanosomal activity against amastigote and trypomastigote forms of Trypanosoma cruzi Tulahuen expressing beta-galactosidase gene infected in mouse L-929 cells assessed as inhibition of parasite growth after 7 days by colorimetric betagalactosidase assay; assay type: functional, organism-based; details: L929, 168 h
[7] = Selectivity index, ratio of CC50 for mouse L929 cells to IC50 for amastigote and trypomastigote forms of Trypanosoma cruzi Tulahuen; assay type: functional
Procedure, shortened: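 SI = CC50 in uninfected L-929 fibroblasts (alamarBlue, 96 h) divided by IC50 against intracellular amastigote/trypomastigote forms (beta-galactosidase assay, 7 days).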

[8] = Cytotoxicity against mouse L929 cells assessed as cell viability after 96 hrs by alamarBlue assay; assay type: cell-based
Procedure, shortened: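 Uninfected L-929 cells at the same cell number and timing as the beta-galactosidase assay; increasing concentrations starting at the T. cruzi IC50, quadruplicate. After 96 h, alamarBlue added; absorbance at 570 and 600 nm read 6 h later. Viability as % reduction versus untreated; CC50 by linear interpolation.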

Trypanosoma cruzi [9] = experiment: Antiparasitic activity against trypomastigotes of Trypanosoma cruzi Y assessed as induction of parasite death at 0.5 uM after 24 hrs using propidium iodide staining after 24 hrs by flow cytometry analysis; assay type: functional
Procedure, shortened: (§1)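 Y strain trypomastigotes (4x10^5) in RPMI-1640 with 10% FBS, exposed to test agent for 24 h at 37 °C, 5% CO2; then stained with propidium iodide and analysed by flow cytometry, at least 10,000 events. Read-out is % PI-positive cells versus untreated parasites; Triton X-100 as positive control. Two independent experiments, each concentration in duplicate.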

Trypanosoma cruzi [10] = experiment: Antiparasitic activity against trypomastigotes of Trypanosoma cruzi Y assessed as induction of parasite death at 5 uM after 24 hrs using propidium iodide staining after 24 hrs by flow cytometry analysis; assay type: functional; procedure, shortened: as §1
Cruzipain = Cruzipain (Trypanosoma cruzi, UniProt P25779); experiment: Inhibition of Trypanosoma cruzi catalytic activity of cruzain using Z-FR-AMC as substrate after 10 mins by fluorescence assay
Sequence of Cruzipain (P25779 whole entry): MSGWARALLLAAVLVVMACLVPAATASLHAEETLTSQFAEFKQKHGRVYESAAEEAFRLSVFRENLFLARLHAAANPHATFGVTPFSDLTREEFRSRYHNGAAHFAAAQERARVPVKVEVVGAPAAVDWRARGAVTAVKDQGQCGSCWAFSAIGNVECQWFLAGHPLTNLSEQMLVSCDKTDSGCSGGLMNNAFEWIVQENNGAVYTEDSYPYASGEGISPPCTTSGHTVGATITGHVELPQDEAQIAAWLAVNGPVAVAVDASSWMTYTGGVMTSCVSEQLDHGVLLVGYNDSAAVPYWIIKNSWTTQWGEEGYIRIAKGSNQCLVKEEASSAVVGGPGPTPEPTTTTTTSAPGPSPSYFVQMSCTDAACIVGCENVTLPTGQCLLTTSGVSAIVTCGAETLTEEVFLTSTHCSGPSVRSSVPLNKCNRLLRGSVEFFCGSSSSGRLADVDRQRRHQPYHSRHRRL

Sequence of Cruzipain (Trypanosoma cruzi) (P25779 123-467 limits assumed): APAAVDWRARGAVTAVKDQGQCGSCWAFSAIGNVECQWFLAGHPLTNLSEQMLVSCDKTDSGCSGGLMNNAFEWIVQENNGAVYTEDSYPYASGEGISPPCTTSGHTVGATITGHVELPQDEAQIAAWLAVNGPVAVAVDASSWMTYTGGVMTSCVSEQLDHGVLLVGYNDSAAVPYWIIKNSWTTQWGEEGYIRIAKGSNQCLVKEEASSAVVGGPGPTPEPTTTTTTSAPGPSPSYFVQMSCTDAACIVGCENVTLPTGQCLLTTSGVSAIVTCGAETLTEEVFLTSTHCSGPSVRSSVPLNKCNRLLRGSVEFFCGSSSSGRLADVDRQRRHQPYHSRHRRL

SMILES | inhibition [1] [%] | CC50 (Trypanosoma cruzi [2]) [µM] | inhibition at 100 µM (Trypanosoma cruzi [3]) [%] | pIC50 (Trypanosoma cruzi [4]) | MNTC at 24 h [5] [nM] | pIC50 (Trypanosoma cruzi [6]) | Ratio CC50/IC50 [7] | CC50 at 96 h [8] [µM] | Activity (Trypanosoma cruzi [9]) [%] | Activity (Trypanosoma cruzi [10]) [%] | pIC50 (Cruzipain)
Fc1ccc(/C(COc2ccc(Br)cc2)=N\NC(=S)Nc2ccccc2)cc1 | 35 | 15.6 | > 70 | – | – | – | – | – | – | – | –
NC(=S)N/N=C(/COc1ccc(Br)cc1)c1ccc(F)cc1 | 53.1 | 3.6 | > 70 | 5.42 | 2600 | 4.97 | <2.5 | < 26.2 | – | – | –
NC(=S)N/N=C(\COc1cccc(Cl)c1Cl)c1ccc(Br)cc1 | 81.8 | 5.7 | > 70 | 5.36 | 23100 | 4.97 | 2.8 | 23.1 | – | – | –
NC(=S)N/N=C(\COc1cccc2ccccc12)c1ccc(Br)cc1 | – | 3.4 | > 70 | 5.52 | 2400 | 4.32 | <2 | < 96.5 | – | – | –
COc1ccc(/C(COc2ccc(Br)cc2)=N\NC(=S)Nc2ccccc2)cc1 | 42.8 | – | > 70 | 4.99 | – | – | – | – | – | – | –
NC(=S)N/N=C(\COc1ccc(Cl)c(Cl)c1)c1ccc(Br)cc1 | 99.1 | 3 | > 70 | 5.74 | < 2300 | 5.08 | 2.8 | 23.1 | 2.3 | 44.9 | 8.10
CNC(=S)N/N=C(/COc1ccc(Br)cc1)c1ccc(F)cc1 | 30 | 7.4 | > 70 | 4.80 | – | – | – | – | – | – | –
NC(=S)N/N=C(\COc1ccc(-c2ccccc2)cc1)c1ccc(Br)cc1 | 63.7 | 12.3 | > 70 | 5.39 | 22700 | 4.12 | 1.2 | 90.8 | – | – | –
NC(=S)N/N=C(/COc1ccc(Br)cc1)c1cccc2ccccc12 | 73.6 | 14.7 | > 70 | 5.12 | 2400 | 5.32 | 2.5 | 12.1 | – | – | –
NC(=S)N/N=C(\COc1ccccc1)c1ccc(Br)cc1 | 61.8 | 6.6 | > 70 | 5.52 | 137000 | 5.27 | 10.2 | 54.9 | – | – | –
NC(=S)N/N=C(/COc1ccc(Br)cc1)c1ccc(-c2ccccc2)cc1 | 88.9 | 2.1 | > 70 | 5.41 | 2300 | 5.48 | 6.9 | 22.7 | – | – | 6.22
Cc1ccc(/C(COc2ccc(Br)cc2)=N\NC(N)=S)cc1 | 70.9 | 3.1 | > 70 | 5.43 | 13200 | 5.10 | 1.7 | 13.2 | – | – | –
NC(=S)N/N=C(\COc1ccc2ccccc2c1)c1ccc(Br)cc1 | 72.1 | 5 | > 70 | 5.28 | 2400 | 4.87 | >14.3 | > 193 | – | – | –
COc1cccc(OC/C(=N\NC(N)=S)c2ccc(Br)cc2)c1 | 62.8 | 1.2 | > 70 | 5.43 | 2500 | 5.00 | 5.1 | 50.7 | – | – | –
NC(=S)N/N=C(\COc1ccc(I)cc1)c1ccc(Br)cc1 | 63.3 | 2.1 | > 70 | 5.54 | 2100 | 5.07 | 2.4 | < 20.4 | – | – | –
